Publication PMC6525014 (Journal of labelled compounds & radiopharmaceuticals, 2019)

Tests used:
[1] = Metabolic stability in pooled SD rat liver microsomes; type: in vitro ADME; conditions: for half-life at 1 μM: SD, rat, pooled rat liver microsomes, pH 7.4
In short: (§1)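 Pooled liver microsomes (CD-1 mouse, SD rat or human) at 0.5 mg/mL, with 1 μM test compound, 1.7 mM β-NADPH and 3.3 mM MgCl2 in 0.1 M phosphate pH 7.4, 37°C, DMSO <0.1% final. Samples at 0, 5, 10, 15, 30, 45, 60 min were quenched in cold acetonitrile with internal standard. Parent remaining measured by negative-ion MRM LC–MS/MS. t1/2 from ln(remaining) versus time. Controls: no-NADPH, verapamil.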

[2] = Metabolic stability in pooled human liver microsomes; type: in vitro ADME; conditions: for half-life at 1 μM: human, pooled human liver microsomes, pH 7.4
In short: as §1

[3] = Metabolic stability in pooled CD-1 mouse liver microsomes; type: in vitro ADME; conditions: for half-life at 1 μM: CD-1, mouse, pooled mouse liver microsomes, pH 7.4
In short: as §1

obese mice = conditions: earlier work of the authors; cited from earlier work

With `[2H]CC([2H])(C)c1ccc2oc3nc(N)c(C(=O)O)cc3c(=O)c2c1` (stereo not shown) [Compound 5, 2-Amino-5-oxo-7-(propan-2-yl-1,2-d2)-5H-chromeno[2,3-b]pyridine-3-carboxylic acid] the half-life at 1 μM [1] was > 1 h, the “stability relative to amlexanox” value ([1]; rat liver microsomes) was “more stable than amlexanox (1)” and the half-life at 1 μM [2] was > 1 h. The half-life at 1 μM [3] was > 1 h.

With `CC(C)c1ccc2oc3nc(N)c(C(=O)O)cc3c(=O)c2c1` [Compound 1, amlexanox] the half-life at 1 μM [1] was > 1 h, the “more unmetabolized amlexanox remaining compared to d2-amlexanox” value ([2]; human liver microsomes, after 60 min) was “about 8%” and the half-life at 1 μM [2] was > 1 h. The “effects in obese mice” value (obese mice) was “weight loss in obese mice, improved insulin sensitivity, and reduced hepatic steatosis and inflammation”, the half-life at 1 μM [3] was > 1 h and the “more unmetabolized amlexanox remaining compared to d2-amlexanox” value ([3]; mice liver microsomes, after 60 min) was “about 8%”.
